Test results as given in article PMC10651396 (The Journal of Cell Biology, 2023).
Where no end group is shown, it is not given here.

T1: His-Cap1/2 (CP) (Saccharomyces cerevisiae, UniProt P13517+P28495)
T1 sequence (P28495 1-268): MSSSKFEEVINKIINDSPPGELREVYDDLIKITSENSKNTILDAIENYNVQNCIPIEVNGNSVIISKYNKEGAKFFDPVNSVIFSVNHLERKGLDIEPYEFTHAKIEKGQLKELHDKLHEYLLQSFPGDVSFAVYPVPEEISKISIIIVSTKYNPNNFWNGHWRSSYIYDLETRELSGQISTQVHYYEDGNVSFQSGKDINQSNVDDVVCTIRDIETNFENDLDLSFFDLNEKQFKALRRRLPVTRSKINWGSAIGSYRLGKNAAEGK
T1 sequence (P13517 1-287): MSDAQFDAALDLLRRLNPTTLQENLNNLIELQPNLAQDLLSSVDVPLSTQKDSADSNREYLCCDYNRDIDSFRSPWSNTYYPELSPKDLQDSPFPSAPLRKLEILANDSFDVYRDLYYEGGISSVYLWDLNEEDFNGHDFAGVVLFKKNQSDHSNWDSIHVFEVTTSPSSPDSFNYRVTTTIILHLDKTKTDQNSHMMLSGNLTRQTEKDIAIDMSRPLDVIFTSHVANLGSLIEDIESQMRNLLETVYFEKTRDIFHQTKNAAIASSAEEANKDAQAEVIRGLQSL

T2: 6-histidine-tagged actin capping protein (His-Cap1/2) (S. cerevisiae, UniProt P28495 1-268; P13517 1-287)
T2 sequence (looked up) 1: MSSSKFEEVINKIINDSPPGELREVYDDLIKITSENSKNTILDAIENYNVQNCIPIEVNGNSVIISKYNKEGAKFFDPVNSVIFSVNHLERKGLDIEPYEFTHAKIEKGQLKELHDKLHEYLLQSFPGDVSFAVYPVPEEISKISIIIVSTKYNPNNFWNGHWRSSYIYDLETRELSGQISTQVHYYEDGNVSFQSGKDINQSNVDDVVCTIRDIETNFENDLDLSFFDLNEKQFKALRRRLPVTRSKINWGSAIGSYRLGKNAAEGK
T2 sequence (looked up) 2: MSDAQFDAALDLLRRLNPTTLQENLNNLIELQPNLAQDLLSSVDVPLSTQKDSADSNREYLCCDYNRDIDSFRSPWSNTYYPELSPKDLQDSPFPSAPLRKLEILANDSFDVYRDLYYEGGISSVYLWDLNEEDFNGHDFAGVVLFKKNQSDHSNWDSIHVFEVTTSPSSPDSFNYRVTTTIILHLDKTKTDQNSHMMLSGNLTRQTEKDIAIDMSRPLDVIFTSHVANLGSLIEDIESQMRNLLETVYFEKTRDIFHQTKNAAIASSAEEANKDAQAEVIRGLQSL

T3: His-Cap1/2^D44A (S. cerevisiae, UniProt P28495 1-268; P13517 1-287, D44A)
T3 sequence (looked up) 1: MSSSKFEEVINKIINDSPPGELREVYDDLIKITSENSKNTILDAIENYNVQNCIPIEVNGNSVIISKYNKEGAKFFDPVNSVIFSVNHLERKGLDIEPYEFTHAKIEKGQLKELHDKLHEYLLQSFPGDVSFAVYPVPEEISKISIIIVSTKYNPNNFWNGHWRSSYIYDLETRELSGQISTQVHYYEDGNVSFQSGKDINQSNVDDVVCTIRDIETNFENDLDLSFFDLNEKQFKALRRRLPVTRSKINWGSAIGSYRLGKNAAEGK
T3 sequence (looked up) 2: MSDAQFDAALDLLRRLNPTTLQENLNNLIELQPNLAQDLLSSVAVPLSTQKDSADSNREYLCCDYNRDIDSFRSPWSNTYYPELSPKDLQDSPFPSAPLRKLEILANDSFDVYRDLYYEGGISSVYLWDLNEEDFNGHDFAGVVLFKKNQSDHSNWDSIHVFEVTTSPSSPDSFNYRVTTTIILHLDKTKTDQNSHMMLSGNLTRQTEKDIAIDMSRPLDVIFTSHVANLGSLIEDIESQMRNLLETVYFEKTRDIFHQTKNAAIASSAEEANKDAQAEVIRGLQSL

T4: His-Cap1/2^D64A (S. cerevisiae, UniProt P28495 1-268; P13517 1-287, D64A)
T4 sequence (looked up) 1: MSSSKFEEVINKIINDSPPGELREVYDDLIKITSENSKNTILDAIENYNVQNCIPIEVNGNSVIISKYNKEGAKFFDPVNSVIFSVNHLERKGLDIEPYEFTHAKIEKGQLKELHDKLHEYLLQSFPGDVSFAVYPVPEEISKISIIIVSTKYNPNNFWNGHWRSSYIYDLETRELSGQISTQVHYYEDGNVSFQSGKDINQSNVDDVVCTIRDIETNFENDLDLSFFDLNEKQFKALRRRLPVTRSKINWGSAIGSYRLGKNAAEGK
T4 sequence (looked up) 2: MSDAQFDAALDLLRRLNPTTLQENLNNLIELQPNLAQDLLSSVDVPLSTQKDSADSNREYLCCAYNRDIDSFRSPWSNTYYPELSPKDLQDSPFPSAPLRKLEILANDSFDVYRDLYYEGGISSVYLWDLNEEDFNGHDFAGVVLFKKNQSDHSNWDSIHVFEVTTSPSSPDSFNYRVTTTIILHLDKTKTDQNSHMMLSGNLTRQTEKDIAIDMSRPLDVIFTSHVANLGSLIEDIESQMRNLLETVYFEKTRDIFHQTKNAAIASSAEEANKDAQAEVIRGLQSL

T5: His-Cap1/2^D88A (S. cerevisiae, UniProt P28495 1-268; P13517 1-287, D88A)
T5 sequence (looked up) 1: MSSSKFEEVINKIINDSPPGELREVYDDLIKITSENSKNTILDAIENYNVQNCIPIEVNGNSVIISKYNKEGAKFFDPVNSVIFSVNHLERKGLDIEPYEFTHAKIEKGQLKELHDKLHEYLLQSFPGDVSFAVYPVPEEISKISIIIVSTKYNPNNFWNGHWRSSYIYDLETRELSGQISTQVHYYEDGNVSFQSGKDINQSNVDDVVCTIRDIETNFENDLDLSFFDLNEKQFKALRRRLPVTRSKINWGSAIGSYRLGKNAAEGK
T5 sequence (looked up) 2: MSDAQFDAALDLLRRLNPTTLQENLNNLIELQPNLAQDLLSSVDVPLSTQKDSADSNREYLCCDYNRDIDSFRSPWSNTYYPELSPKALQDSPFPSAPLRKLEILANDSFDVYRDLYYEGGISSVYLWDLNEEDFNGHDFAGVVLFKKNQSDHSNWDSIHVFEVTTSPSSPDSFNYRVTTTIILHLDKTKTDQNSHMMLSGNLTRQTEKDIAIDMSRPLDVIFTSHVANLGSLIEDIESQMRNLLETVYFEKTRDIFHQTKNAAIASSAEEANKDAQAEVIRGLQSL


What was measured:
His-Cap1/2 (CP) = molecular target: T1, His-Cap1/2 (CP); type: biochemical; conditions: in words; yeast actin, CP 100 nM, 500 nM peptide
His-Cap1/2 = assay: GST pulldown of capping protein by GST-CPI motif fusions; type: binding, Saccharomyces cerevisiae; conditions: in words; SDS-PAGE and Coomassie staining; His-Tda2 added with Aim21 fusions
How it was run: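 Recombinant GST-CPI fusions and His-Cap1/2 were expressed in BL21 codon plus E. coli, affinity-purified, and dialyzed into PBS. GST protein (10 μg) was bound to glutathione Sepharose for 30 min at 4°C. Equimolar His-protein (His-Tda2 also for Aim21) was added for another 30 min. Resin was washed three times in PBS with 0.1–0.5% Triton X-100. Each pulldown was repeated independently.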

[1] = molecular target: T2, 6-histidine-tagged actin capping …; assay: pull-down
His-Cap1/2^D44A = molecular target: T3, His-Cap1/2^D44A; assay: pull-down
His-Cap1/2^D64A = molecular target: T4, His-Cap1/2^D64A; assay: pull-down
His-Cap1/2^D88A = molecular target: T5, His-Cap1/2^D88A; assay: pull-down
[2] = test system: rabbit skeletal muscle actin; assay: Pyrene actin polymerization assay, substance alone; type: biochemical; conditions: in words, capping protein 100 nM, 1 µM actin, 20% pyrene-labeled
How it was run: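 Rabbit skeletal muscle G-actin in G-buffer (pH 8, 0.2 mM ATP) was spun at 100,000 × g for 30 min at 4°C. It was Mg-exchanged (10 mM EGTA, 1 mM MgCl2) for 10 min at room temperature. Polymerization was started with 50 mM KCl, 2 mM MgCl2, 1 mM ATP and 1 mM EGTA (final). Pyrene fluorescence was read over time at ex 365/em 406 nm. Relative rate came from three independent assays, mean ± SEM.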

| Molecule | effect on the capping function of CP (His-Cap1/2 (CP)) | binding result [1] | binding result (His-Cap1/2^D44A) | binding result (His-Cap1/2^D64A) | binding result (His-Cap1/2^D88A) | also measured |
| --- | --- | --- | --- | --- | --- | --- |
| KTGPLGGTRRGRGPRGRKLPSKVASVEKIEEDDNTNKIEIFNNWNVSS [Aim21^CPI] | partially inhibited the capping function of CP | – | – | – | – | – |
| GST-Inp51: GST fused to Inp51 fragment (874–900) (SIAGPTHSPTPIPEPKRGRKLPPPSSD; also: GST fusion, end not given here) | – | – | – | – | – | interaction with His-Cap1/2 in GST pulldown (His-Cap1/2): failed to pull down |
| KETKPLVHPNKNRTRGPRRKLPTRV [Bsp1^CPI] | partially inhibited the capping function of CP | – | – | – | – | – |
| SNPDLPNKSNLKFNKPKGPLRKRRT [Twf1^CPI] | had no effect | – | – | – | – | – |
| GST-Aim21^CPI (Aim21 491-545) with His-Tda2 (Tda2/Aim21 complex) (complex, S. cerevisiae) chain 1: QAKTGPLGGTRRGRGPRGRKLPSKVASVEKIEEDDNTNKIEIFNNWNVSSSFSKE chain 2: MSMQIEIKDGRSDNSPLPERKLVTLIQESYDSLKDDNEINLSTESTSNLLIKLVLEKLEKHSSLYKYIASVTTLNIEGLNEENANFSLKNDIGASWESKKDGIFNYKLEDKNNNECYLITILWLHK | – | binds | binds | binds | binds | – |
| KETKPLVHPNKNRTRGPRRKLPTRV (domain or fragment, S. cerevisiae) [GST-Bsp1^CPI (Bsp1 552-576)] | – | binds | binds | binds | binds | – |
| SNPDLPNKSNLKFNKPKGPLRKRRT (domain or fragment, S. cerevisiae) [GST-Twf1^CPI (Twf1 308-332)] | – | binds | binds | binds | binds | – |
| CP: 6-histidine–tagged yeast actin capping protein, Cap1/Cap2 heterodimer (protein, UniProt P28495 2-268; P13517 2-287, looked up, His6 tag) F-actin-capping protein … 1: SSSKFEEVINKIINDSPPGELREVYDDLIKITSENSKNTILDAIENYNVQNCIPIEVNGNSVIISKYNKEGAKFFDPVNSVIFSVNHLERKGLDIEPYEFTHAKIEKGQLKELHDKLHEYLLQSFPGDVSFAVYPVPEEISKISIIIVSTKYNPNNFWNGHWRSSYIYDLETRELSGQISTQVHYYEDGNVSFQSGKDINQSNVDDVVCTIRDIETNFENDLDLSFFDLNEKQFKALRRRLPVTRSKINWGSAIGSYRLGKNAAEGK F-actin-capping protein … 2: SDAQFDAALDLLRRLNPTTLQENLNNLIELQPNLAQDLLSSVDVPLSTQKDSADSNREYLCCDYNRDIDSFRSPWSNTYYPELSPKDLQDSPFPSAPLRKLEILANDSFDVYRDLYYEGGISSVYLWDLNEEDFNGHDFAGVVLFKKNQSDHSNWDSIHVFEVTTSPSSPDSFNYRVTTTIILHLDKTKTDQNSHMMLSGNLTRQTEKDIAIDMSRPLDVIFTSHVANLGSLIEDIESQMRNLLETVYFEKTRDIFHQTKNAAIASSAEEANKDAQAEVIRGLQSL | – | – | – | – | – | ability to cap actin filaments ([2]; listed as CP^1*): no ability to cap actin filaments; ability to cap actin filaments ([2]; listed as CP^2*): equivalent capping ability to CP |
